Hits are enriched below; roughly 4.8% of the tested compounds scored in any of these assays.
ALR H2O2 inh: inhibitors of human ALR sulfhydryl oxidase, primary screen, biochemical, H2O2 detection, HRP-luminol luminescence, single point. hit rate 3.8% among 290,000. purified ALR, DTT oxidation. inhibition, % (concentration not given with the values);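 active means mean replicate inhibition above about 79%, with every replicate also reaching it, limit read from the data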
UCH37 inh: inhibitors of human UCH37 deubiquitinase, primary screen, biochemical, Ub-AMC cleavage, fluorescence; AID 588478, 2011; purified proteasome/UCH37; Ubiquitin carboxyl-terminal hydrolase isozyme L5 (Homo sapiens), Q9Y5K5; inhibition, % (test concentration not listed); hit rate 0.33% among 330,000;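 active means mean inhibition over replicate wells above about 20%, limit read from the data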;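 further: 0% = compound-free wells with enzyme and 100% = wells lacking proteasome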
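Signal – fluorescence, ex 355 nm, em 460 nm · System – Proteasome-bound UCH37 · Input – 0.15 nM proteasome as dispensed · Timing – 30 min preincubation with enzyme, 25 min cleavage at room temperature · Read-out basis – percent inhibition of cleavage signal versus uninhibited and no-proteasome wells · Medium – Tris-HCl pH 7.4 with ATP-MgCl2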
NALP3 yeast inh: NALP3 inflammasome inhibitors in reconstituted yeast, primary screen, luminescence, uHTS; AID 2825, 2010; inhibition, % at 10 µM; hit rate 0.39% among 330,000; Yeast reconstituted NLRP3/ASC/caspase-1, beta-gal luminescence, 24 h;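 active means inhibition of 50% or more; inactive means inhibition below 50%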;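 further: plate controls were induced DMSO wells for no effect and uninduced yeast grown without galactose for full effect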
ATG4B inh: ATG4B protease inhibitors, primary screen, biochemical, fluorescence, uHTS; Cysteine protease ATG4B (Homo sapiens), Q9Y4P1; ATG4B cleavage of LC3-PLA2, NBD-HPC fluorescence, 1 h; inhibition, % at 8.33 µM; hit rate 0.51% among 340,000; AID 504462, 2011; in the data active means inhibition above about 40%
Target sequence (Q9Y4P1 whole entry, looked up): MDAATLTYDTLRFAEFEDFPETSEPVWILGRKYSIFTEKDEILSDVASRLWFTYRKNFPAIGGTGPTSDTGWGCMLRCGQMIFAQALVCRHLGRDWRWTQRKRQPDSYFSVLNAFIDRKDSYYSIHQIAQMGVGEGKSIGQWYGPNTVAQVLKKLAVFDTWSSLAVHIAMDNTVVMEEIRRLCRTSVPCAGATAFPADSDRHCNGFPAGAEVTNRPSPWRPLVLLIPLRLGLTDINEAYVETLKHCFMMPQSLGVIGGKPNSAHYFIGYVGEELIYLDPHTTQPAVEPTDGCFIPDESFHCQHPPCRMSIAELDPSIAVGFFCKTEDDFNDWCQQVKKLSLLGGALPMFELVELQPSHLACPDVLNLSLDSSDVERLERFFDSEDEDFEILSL
NALP1 yeast inh: NALP1 inflammasome inhibitors in reconstituted yeast, colorimetric, S. cerevisiae, triplicate retest; S. cerevisiae NALP1/ASC/caspase-1 growth, X-gal OD620, 72 h; inhibition, % at 10 µM; hit rate 0.61% among 280,000; AID 2071, 2009; in the data active means inhibition mostly above about 24%, no sharp cut-off; inactive means mostly below about 32%
Calb FLC: C. albicans growth inhibition with fluconazole, primary screen, CaCi-2 strain, Alamar Blue fluorescence | growth inhibition, % (no concentration beside the values) | AID 1979, 2009 | hit rate 0.57% among 300,000 | C. albicans CaCi-2 (fluconazole-resistant clinical isolate) + fluconazole, 48 h;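 active means growth inhibition above about 58% in most replicates, limit read from the data, passing the limit was not always enough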;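 further: all wells also contain fluconazole at 8 µg/ml as a sub-toxic cotreatment; 0% = median of DMSO wells and 100% = median of geldanamycin control wells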
UCH37 reconfirm: retest of human UCH37 deubiquitinase inhibitors, confirmation, biochemical, Ub-AMC cleavage rate, fluorescence. inhibition, % at 20 µM. shares compounds with UCH37 inh. Proteasome-bound UCH37. hit rate 27% among 480;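 active means average inhibition over replicates above about 50%, so the earlier screening hit is confirmed, limit read from the data; inactive means the rest, counted as false positives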;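 further: based on cleavage rate fitted by regression over a 30 min kinetic read; 0% = proteasome plus Ub-AMC and 100% = Ub-AMC without proteasome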
Active calls of the source: *; / = no result shown.

SMILES	ALR H2O2 inh	UCH37 inh	NALP3 yeast inh	ATG4B inh	NALP1 yeast inh	Calb FLC	UCH37 reconfirm
O=C(NN=Cc1ccncc1)c1ccccc1[N+](=O)[O-]	/	3	/	/	/	/	/
COc1cc(C=c2sc3n(c2=O)C(c2ccccc2)C(c2ccccc2)=NN=3)ccc1O (stereo not given)	/	-4	/	/	/	/	/
O=C1CN(C(=O)COC(=O)c2ccc([N+](=O)[O-])s2)c2ccccc2N1	/	76*	11	-2	/	/	8
Cc1ccc(OCc2nc(-c3ccccn3)no2)c(Br)c1	-11	6	42	8	14	-14	/
Cc1ccc(NC(=O)COC(=O)c2ccc([N+](=O)[O-])s2)c(C)c1	-18	31*	15	-15	24	13	20
COc1ccc(CNCCC(c2ccc(OC)cc2)c2ccccc2OC)cc1 (stereo not given)	-4	2	22	4	36	0	/
O=C(Nc1ccc2nsnc2c1)c1cccs1	-9	-9	-10	-2	11	0	/
CC(=NNC(=O)C(=O)NN=C(C)c1cccc(O)c1)c1cccc(O)c1	/	3	/	/	/	/	/
O=C(NCc1ccccc1)c1ccc(N2CCC3(CC2)CC(c2ccccc2)=NO3)c([N+](=O)[O-])c1	0	47*	19	-11	21	-1	3
CCCN1CCC(=NNc2ccc(S(=O)(=O)N3CCOCC3)cc2[N+](=O)[O-])CC1	-3	44*	5	9	34	-32	0
CCOc1ccc2[nH]c3c(NCCc4ccc(OC)c(OC)c4)ncnc3c2c1	4	-44	15	-6	/	9	/
Nc1c2c(=O)[nH]c(O)cc2nn1-c1ccccc1	/	31*	/	-4	/	/	23
CCN(CC)C(=O)c1ccc(/C=C/c2c[nH]c3ccccc23)[n+](C)c1	3	29*	22	-9	16	2	33
CN1CCS/C1=C/C=C1\SC(=S)N(CC(=O)O)C1=O	73	38*	21	-19	-20	0	30
COc1cc(C=NNC(=O)CCn2cnc(-c3ccccc3)c2-c2ccccc2)ccc1O	/	4	/	/	/	/	/
CCOc1cc(C(c2c(C)[nH][nH]c2=O)c2c(C)[nH][nH]c2=O)ccc1O	95*	58*	-39	3	19	-25	40
CC(C)(C)c1ccc(C(=O)CCCSC2=C(C#N)C(c3ccco3)C3=C(CCCC3=O)N2)cc1 (stereo not given)	3	-11	13	30	4	/	/
COc1ccccc1NC(=O)COC(=O)c1ccc([N+](=O)[O-])s1	/	72*	12	-8	6	39	5
O=C(COC(=O)c1ccc([N+](=O)[O-])o1)NC1CCCCC1	/	26*	11	-14	/	/	19
CN1C2CCC1/C(=C/c1cccn1C)C(=O)/C2=C\c1cccn1C	0	29*	4	-26	20	-8	15
N#CCC(=O)NN=Cc1ccc(Sc2nc3ccccc3s2)o1	/	5	/	/	/	/	/
O=C(COC(=O)c1ccc([N+](=O)[O-])s1)NC(=O)NCc1ccccc1	-16	67*	21	-21	-2	-1	10
CCOC(=O)c1sc(NN=Cc2cccc(C)c2)nc1C	/	0	/	/	/	/	/
COc1cc(NC(=S)NC2CC(C)(C)NC(C)(C)C2)c(OC)cc1Cl	0	39*	10	10	-11	4	6
COc1cc(OC)c(OC)cc1/C=C1\Oc2cc(OCC(=O)N3Cc4ccccc4C[C@H]3C(=O)O)ccc2C1=O	-10	27*	7	-20	12	13	18
SMILES	ALR H2O2 inh	UCH37 inh	NALP3 yeast inh	ATG4B inh	NALP1 yeast inh	Calb FLC	UCH37 reconfirm
c1coc(-c2nnc(-c3cccs3)o2)c1	-13	-122	15	-5	7	-20	/
CC1CCN(CC(=O)Nc2sc3c(c2C#N)CCC3)CC1	33	37*	1	-1	12	-2	9
CNC(=S)NN=Cc1cn(CCOc2ccc(OC)cc2)c2ccccc12	/	2	/	/	/	/	/
Nc1ccc(C(=O)OCC(=O)N2CCOCC2)cc1[N+](=O)[O-]	-23	38*	3	-1	16	-2	8
CCC(C)(C)c1ccc(OCCCC[n+]2cccc(C)c2C)c(C(C)(C)CC)c1	-26	38*	37	19	29	109*	59*
CC(C)CNC(=O)COc1cccc(C(=O)NCc2ccccc2)c1	-3	36*	28	-5	35	34	12

Screening results: PubChem, several laboratories
